The results in this text go back to PubChem BioAssay.

Active and inactive are the calls of the source.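 The calls were made as follows, unless noted: active = GFP response above 150% of the DMSO level; inconclusive = fewer than 70 events counted for a yeast strain; inactive = the rest.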

The nature of assay [1]: hit retest on RPL19A-GFP reporter strain – cell-based, S. cerevisiae, flow cytometry, cherry picks, mother/daughter gates, confirmation (AID 2270;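 active = GFP response below 50% of the DMSO control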). Conditions: 3 h, at 10 µM, stronger effect = lower value, 100 = same GFP as DMSO wells. (A flow cytometer gives signals particle by particle.)
Assay [2] is described as follows: yeast TOR pathway reporter LAP4-GFP change – cell-based, cherry picks, flow cytometry, mother/daughter gates, confirmation (AID 2271;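 active = GFP response above 150% of the DMSO control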;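 also: ratio of sample to DMSO plate mean so 100% equals DMSO level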). Conditions: S. cerevisiae LAP4-GFP strain, 3 h, at 10 µM, stronger effect = higher value, 100 means same as DMSO control. In a few lines: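 Measured by: GFP by flow cytometry. Test system: GFP-fusion yeast strain. Input: yeast cells seeded at OD600 of 0.2. Timing: 30 °C, 3 h compound incubation, rotating. Buffer or medium: synthetic complete medium for yeast. Benchmarks: DMSO-only negative wells, rapamycin 400 ng/mL positive wells. Compound: 10 µM single dose.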

A short description of assay [3]: TOR pathway reporter MEP2-GFP, retest of hits – S. cerevisiae, flow cytometry GFP, cherry picks, confirmation (AID 2272;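 active = GFP response above 150% of the DMSO control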;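 also: ratio of well signal to plate DMSO mean so 100% equals DMSO level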). The conditions noted are these: S. cerevisiae MEP2-GFP strain, 3 h, at 10 µM, stronger effect = higher value.
Assay [4] can be described thus: yeast AGP1-GFP fluorescence change, single-dose – cell-based, flow cytometry, S. cerevisiae, cherry picks, confirmation (AID 2273).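 Also: median GFP channel fluorescence over the whole cell population gate.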 Conditions: S. cerevisiae AGP1-GFP strain, 3 h, at 10 µM.
Assay [5] in a line: TOR pathway CIT2 reporter hit retest – S. cerevisiae, GFP fusion, cherry picks, mother/daughter gates, confirmation (AID 2274). Conditions: S. cerevisiae CIT2-GFP strain, flow cytometry, 3 h, at 10 µM, stronger effect = higher value.
Setting [6] is: measured here: daughter cell gate.
The mark [7] stands for this setting: measured here: mother cell gate.
Setting [8] is: measured here: daughter cell gate response.
Where [9] appears, read: measured here: mother cell gate response.

On to `CN1C(=O)/C(=N\OC(=O)c2cccc3ccccc23)c2ccccc21`, for which the GFP response vs DMSO was 102% (inactive) in assay [1], 99.8% in assay [1] (setting [6]), 93.4% in assay [1] (setting [7]) and 110% (inactive) in assay [3]. In addition, the GFP response relative to DMSO was 163% (active) in assay [2], 140% in assay [2] (setting [8]) and 154% in assay [2] (setting [9]). Also, the GFP response, % of DMSO in assay [4] is 88.4% (inactive); in assay [5] it was 99.3% (inactive); in assay [5] (setting [6]) it was 102%; in assay [5] (setting [7]), 80.5%.

Turning to `CN1/C(=C\C(=O)c2cccc(S(=O)(=O)N3CCCCC3)c2)C(C)(C)c2ccccc21`, the GFP response vs DMSO was 96.8% (inactive) in assay [1], 97.6% in assay [1] (setting [6]), 97.2% in assay [1] (setting [7]) and 100% (inactive) in assay [3]. In addition, the GFP response relative to DMSO is 95.4% (inactive) in assay [2], 97.6% in assay [2] (setting [8]) and 94% in assay [2] (setting [9]). Moreover, the GFP response, % of DMSO in assay [4] was 97.2% (inactive); in assay [5], 98.3% (inactive); in assay [5] (setting [6]) it was 99.1%; in assay [5] (setting [7]), 98.5%.

Turning to `COc1cc(NC(=O)c2ccc(F)cc2)ccc1NC(=O)c1cc2ccccc2o1`, the GFP response vs DMSO in assay [1] was 98% (inactive); in assay [1] (setting [6]), 99.1%; in assay [1] (setting [7]) it was 94.3%; in assay [3], 101% (inactive). Moreover, the GFP response relative to DMSO in assay [2] is 96.1% (inactive); in assay [2] (setting [8]), 96.6%; in assay [2] (setting [9]), 96.2%. Moreover, the GFP response, % of DMSO in assay [4] is 102% (inactive); in assay [5], 94.7% (inactive); in assay [5] (setting [6]) it was 96.8%; in assay [5] (setting [7]) it was 94.7%.

Consider `O=C(NCCO)c1c(O)c2cccc3c2n(c1=O)CC3`, for which the GFP response vs DMSO was 99.3% (inactive) in assay [1], 99.2% in assay [1] (setting [6]), 99.4% in assay [1] (setting [7]) and 97.8% (inactive) in assay [3]. Besides, the figures for the GFP response relative to DMSO in assay [2], in assay [2] (setting [8]) and in assay [2] (setting [9]) were 92.6% (inactive), 94.1% and 94.2%, respectively. The GFP response, % of DMSO in assay [4] is 101% (inactive); in assay [5] it was 97.8% (inactive); in assay [5] (setting [6]), 96.5%; in assay [5] (setting [7]) it was 96.6%.

Regarding `CCCc1nnc(NC(=O)c2nc(S(=O)(=O)Cc3cccc(C)c3)ncc2Cl)s1`, the GFP response vs DMSO in assay [1] was 95.1% (inactive); in assay [1] (setting [6]) it was 96.4%; in assay [1] (setting [7]), 95.2%; in assay [3], 103% (inactive). Besides, the GFP response relative to DMSO is 106% (inactive) in assay [2], 102% in assay [2] (setting [8]) and 107% in assay [2] (setting [9]). For the same compound, the GFP response, % of DMSO was 101% (inactive) in assay [4], 97.2% (inactive) in assay [5], 99.3% in assay [5] (setting [6]) and 98.2% in assay [5] (setting [7]).

Take `CCCn1nc(C(=O)OCC(=O)c2ccc3c(c2)NC(=O)CO3)c2ccccc2c1=O`: the GFP response vs DMSO in assay [1] was 97.2% (inactive); in assay [1] (setting [6]), 96.6%; in assay [1] (setting [7]), 96.5%; in assay [3], 105% (inactive). Further, the GFP response relative to DMSO was 98.2% (inactive) in assay [2], 97.5% in assay [2] (setting [8]) and 98.4% in assay [2] (setting [9]). Moreover, the GFP response, % of DMSO in assay [4] is 96.3% (inactive); in assay [5] it was 100% (inactive); in assay [5] (setting [6]) it was 97.4%; in assay [5] (setting [7]), 101%.

With `Cc1ccc(C2CC(c3ccco3)=NN2S(C)(=O)=O)cc1` (centres undefined), the GFP response vs DMSO in assay [1] was 97.2% (inactive); in assay [1] (setting [6]) it was 97%; in assay [1] (setting [7]), 97.1%; in assay [3], 106% (inactive). Further, the GFP response relative to DMSO in assay [2] is 105% (inactive); in assay [2] (setting [8]) it was 102%; in assay [2] (setting [9]) it was 104%. For the same compound, the GFP response, % of DMSO in assay [4] is 93.8% (inactive); in assay [5], 96.4% (inactive); in assay [5] (setting [6]) it was 98.3%; in assay [5] (setting [7]), 95.6%.

For `Oc1c(Br)cc(Br)cc1C=Nc1ccc2c(c1)OCO2`, the GFP response vs DMSO in assay [1] is 98.2% (inactive); in assay [1] (setting [6]) it was 88.5%; in assay [1] (setting [7]) it was 98.5%; in assay [3], 110% (inactive). Besides, the figures for the GFP response relative to DMSO in assay [2], in assay [2] (setting [8]) and in assay [2] (setting [9]) were 190% (active), 114% and 174%, respectively. The GFP response, % of DMSO in assay [4] is 99.3% (inactive); in assay [5] it was 97.8% (inactive); in assay [5] (setting [6]), 98.3%; in assay [5] (setting [7]) it was 91%.

For the compound `O=C(OCCCOC(=O)c1ccc(Br)o1)c1ccc(Br)o1`, the GFP response vs DMSO in assay [1] was 98.2% (inactive); in assay [1] (setting [6]), 95.3%; in assay [1] (setting [7]), 98%; in assay [3], 103% (inactive). Besides, the GFP response relative to DMSO in assay [2] was 108% (inactive); in assay [2] (setting [8]), 108%; in assay [2] (setting [9]) it was 109%. The GFP response, % of DMSO in assay [4] is 102% (inactive); in assay [5], 97.2% (inactive); in assay [5] (setting [6]), 97.6%; in assay [5] (setting [7]) it was 97.1%.

On to `CS(=O)(=O)N1N=C(c2ccco2)CC1c1ccccc1` (centres undefined), for which the GFP response vs DMSO is 100% (inactive) in assay [1], 101% in assay [1] (setting [6]), 99.9% in assay [1] (setting [7]) and 99% (inactive) in assay [3]. Further, the GFP response relative to DMSO in assay [2] is 102% (inactive); in assay [2] (setting [8]), 102%; in assay [2] (setting [9]), 100%. For the same compound, the GFP response, % of DMSO in assay [4] is 105% (inactive); in assay [5], 106% (inactive); in assay [5] (setting [6]), 105%; in assay [5] (setting [7]), 103%.

Take `COc1ccc(N2CCN(C(=O)c3ccccc3)CC2)c([N+](=O)[O-])c1`: the GFP response vs DMSO in assay [1] is 101% (inactive); in assay [1] (setting [6]), 98.8%; in assay [1] (setting [7]) it was 103%; in assay [3], 107% (inactive). In addition, the figures for the GFP response relative to DMSO in assay [2], in assay [2] (setting [8]) and in assay [2] (setting [9]) were 106% (inactive), 104% and 108%, respectively. In addition, the GFP response, % of DMSO is 102% (inactive) in assay [4], 91.5% (inactive) in assay [5], 93.8% in assay [5] (setting [6]) and 96.8% in assay [5] (setting [7]).

With `Cc1cccc(Nc2nc(-c3ccccn3)cs2)n1`, the GFP response vs DMSO in assay [1] was 77.9% (inactive); in assay [1] (setting [6]) it was 104%; in assay [1] (setting [7]), 66.6%; in assay [3] it was 110% (inactive). The GFP response relative to DMSO in assay [2] is 137% (inactive); in assay [2] (setting [8]) it was 138%; in assay [2] (setting [9]), 120%. The GFP response, % of DMSO in assay [4] is 89.8% (inactive); in assay [5], 100% (inactive); in assay [5] (setting [6]), 121%; in assay [5] (setting [7]), 83.7%.

With `CC1CCCCN1S(=O)(=O)c1ccc(C(=O)Nc2nnc(-c3ccccc3Cl)o2)cc1` (centres undefined), the GFP response vs DMSO in assay [1] is 97.8% (inactive); in assay [1] (setting [6]), 97.9%; in assay [1] (setting [7]), 98.4%; in assay [3], 102% (inactive). Moreover, the figures for the GFP response relative to DMSO in assay [2], in assay [2] (setting [8]) and in assay [2] (setting [9]) were 94.1% (inactive), 94.4% and 91.9%, respectively. Moreover, the GFP response, % of DMSO in assay [4] was 98.3% (inactive); in assay [5] it was 99.7% (inactive); in assay [5] (setting [6]), 101%; in assay [5] (setting [7]), 98.5%.

For `S=c1[nH]nc(-c2ccco2)n1/N=C/C(Cl)=C/c1ccccc1`, the GFP response vs DMSO in assay [1] is 98.4% (inactive); in assay [1] (setting [6]), 98.5%; in assay [1] (setting [7]), 98.3%; in assay [3], 112% (inactive). Also, the GFP response relative to DMSO is 129% (inactive) in assay [2], 121% in assay [2] (setting [8]) and 131% in assay [2] (setting [9]). Moreover, the GFP response, % of DMSO is 95.6% (inactive) in assay [4], 97.8% (inactive) in assay [5], 100% in assay [5] (setting [6]) and 94.5% in assay [5] (setting [7]).
